Test results from ChEMBL document CHEMBL5108087, “Synthesis and biological evaluation of paeoveitol D derivatives as new melatonin receptor agonists with antidepressant activities” (RSC Med Chem, 2022).

How the values were obtained:
Assay type in all cases: functional, cell-based
[1] = target: T1, Melatonin receptor type 1A (Homo sapiens, UniProt P48039); assay: Agonist activity at human MT1 receptor expressed in HEK293 cells assessed as fold change at 1 mM by Fluo-8 based calcium assay relative to Paeovetiol-D; settings: filed as agonist
Summary of the method: (§1)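 HEK293 cells stably expressing human MT1 or MT2, grown in DMEM with 10% FBS at 37 °C, seeded at 4 × 10^4 per well on Matrigel and left overnight. Loaded 1 h with a wash-free calcium dye kit. Compounds tested at 1.0 mM from DMSO/HBSS solutions. Fluorescence read at room temperature, excitation 485 nm, emission 525 nm.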

[2] = target: T2, Melatonin receptor type 1B (Homo sapiens) (UniProt P49286); assay: Agonist activity at human MT2 receptor expressed in HEK293 cells assessed as fold change at 1 mM by Fluo-8 based calcium assay relative to Paeovetiol-D; settings: filed as agonist; summary of the method: as §1
T2 sequence (whole entry): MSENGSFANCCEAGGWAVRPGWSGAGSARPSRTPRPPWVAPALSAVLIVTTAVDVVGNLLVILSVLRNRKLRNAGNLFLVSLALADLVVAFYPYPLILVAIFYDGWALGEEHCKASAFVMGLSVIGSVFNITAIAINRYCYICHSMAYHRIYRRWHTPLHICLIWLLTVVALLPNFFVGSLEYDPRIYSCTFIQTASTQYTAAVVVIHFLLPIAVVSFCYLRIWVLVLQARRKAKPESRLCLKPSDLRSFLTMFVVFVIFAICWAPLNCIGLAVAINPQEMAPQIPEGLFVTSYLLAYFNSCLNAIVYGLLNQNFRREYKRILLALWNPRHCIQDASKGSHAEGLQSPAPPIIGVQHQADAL

[3] = target: T1, Melatonin receptor type 1A; assay: Agonist activity at human MT1 receptor expressed in HEK293 cells by Fluo-8 based calcium assay
[4] = target: T3, Melatonin receptor type 1B (Homo sapiens, UniProt P49286); assay: Agonist activity at human MT2 receptor expressed in HEK293 cells by Fluo-8 based calcium assay
T3 sequence (P49286 whole entry): T2 sequence (whole entry)

T1 sequence (P48039 whole entry): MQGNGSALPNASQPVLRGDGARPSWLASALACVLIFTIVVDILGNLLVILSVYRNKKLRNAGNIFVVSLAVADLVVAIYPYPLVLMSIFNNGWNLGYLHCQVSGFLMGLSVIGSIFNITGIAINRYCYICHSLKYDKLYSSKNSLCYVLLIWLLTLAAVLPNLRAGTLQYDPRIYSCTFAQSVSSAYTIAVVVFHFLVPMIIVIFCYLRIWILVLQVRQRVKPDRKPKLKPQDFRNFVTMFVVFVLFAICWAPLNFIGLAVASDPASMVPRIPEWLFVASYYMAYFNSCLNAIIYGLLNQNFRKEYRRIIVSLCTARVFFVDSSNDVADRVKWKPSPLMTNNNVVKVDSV

SMILES: COc1cc2c(CN(C)C)coc2cc1C
- fold change (FC) [1]: 2
- fold change (FC) [2]: 3
- EC50 [3]: 440 µM
- EC50 [4]: 130 µM

SMILES: COc1cc2c(CO)coc2cc1C
- EC50 [3]: 700 µM
- EC50 [4]: 520 µM
